Rows were chosen to be rich in hits. Some 2.7% of all compounds tested hit in one or more screens of this group.
PREPL inhibitor: inhibits the human prolyl oligopeptidase-like enzyme. Q4J6C6. AID 2751. recombinant PREPL, fluorescence polarization activity-based probe. inhibition, % at 5.96 µM. 320,000 tested, 0.68% active; in the data active means inhibition above about 43%;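 further: 0% = enzyme with DMSO and 100% = wells lacking enzyme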
MC4R antag cAMP: blocks human MC4R cAMP signaling; 360,000 tested, 0.48% active; inhibition, % at 6.5 µM; P32245; MC4R-expressing cells, MTII-stimulated cAMP, LANCE TR-FRET;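 active means inhibition above its plate's cutoff, the mean of tested wells on that plate plus 3 SD, cut at about 29% in these data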;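 further: 0% = Melanotan II alone and 100% = Melanotan II plus saturating MCL0020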
Target sequence (P32245 whole entry, looked up): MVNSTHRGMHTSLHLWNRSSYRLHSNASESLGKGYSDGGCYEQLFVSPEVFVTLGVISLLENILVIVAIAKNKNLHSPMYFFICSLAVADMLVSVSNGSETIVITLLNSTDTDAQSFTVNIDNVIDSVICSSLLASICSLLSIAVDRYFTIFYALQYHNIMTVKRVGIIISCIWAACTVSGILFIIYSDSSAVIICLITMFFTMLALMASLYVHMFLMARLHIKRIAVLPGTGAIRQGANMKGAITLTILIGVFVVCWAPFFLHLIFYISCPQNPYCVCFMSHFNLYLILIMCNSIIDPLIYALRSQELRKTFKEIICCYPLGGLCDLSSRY
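Assay system: human MC4R-expressing U2OS cells; reagent: Melanotan II stimulation of cells; dosing: 6.5 µM single dose; timing: compound 30 min, challenge 1 h, detection 1 h; signal: TR-FRET cAMP assay; replicates: one well per compound, no replicates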
m5-HT2A agonist: activates the mouse 5-HT2A serotonin receptor | P35363 | CHO-K1 mHTR2A beta-arrestin complementation, luminescence; percent of 30 µM serotonin response | activation, % at 7.6 µM | 360,000 tested, 0.66% active | AID 624169;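 active means activation above a run cutoff, the mean activation of all tested compounds plus 3 SD, cut at about 14% in these data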;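 further: 0% = plate median of compound wells and 100% = 30 µM serotonin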
NTR1 ag: NTR1 (human) agonism; NTR1-U2OS beta-arrestin-GFP spot imaging, agonist mode; activation, % at 20 µM; 330,000 tested, 0.17% active; AID 493036;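 active means activation at or above 40% of the spot to cytoplasm intensity ratio, with at least 20 cells analyzed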;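 further: 0% = DMSO without peptide and 100% = 100 nM NTR1 peptide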
MC4R ag barr: human MC4R agonism via beta-arrestin | P32245 | U2OS MC4R beta-arrestin complementation, luminescence; percent of melanotan II response, DMSO zero | activation, % at 8.9 µM | 360,000 tested, 0.98% active;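 active means activation above a per-plate cutoff, the mean activation of sample wells on that plate plus 3 SD, cut at about 8% in these data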
Hep lipid drop: hepatic lipid droplet formation modulation. AML12 mouse hepatocytes, oleate lipid droplets, BODIPY imaging. inhibition, % at 6.5 µM. 240,000 tested, 0.4% active;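 active means lipid droplet intensity inhibited by at least 50%, with more than 500 cells counted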
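material = mouse AML12 hepatocyte cell line, fixed after treatment | also added = 100 µM oleic acid challenge | doses = compound at 6.5 µM only | schedule = overnight exposure | technique = Image-based BODIPY and DAPI two-channel analysis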
Lipid drop inh: hepatic lipid droplet formation inhibition, confirmed; AID 463183; AML12 mouse hepatocytes, BODIPY lipid droplet imaging; droplets induced with 100 µM oleic acid; shares compounds with Hep lipid drop; inhibition, % at 5.2 µM; 870 tested, 65% active;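 active means inhibition of lipid droplet metric at least 50%, with more than 300 cells in each of four replicates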;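 further: plate controls were DMSO with oleic acid for no effect and 5 µM Triacsin-C for full effect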
AML12 tox img: AML12 hepatocyte cytotoxicity (counter-screen); AID 463200; z-score at 5 µM; shares compounds with Hep lipid drop; 870 tested, 3% active; AML12 mouse hepatocytes, DAPI nuclear morphology cytotoxicity imaging; stronger effect = higher value; cells fed 100 µM oleate overnight; in the data active means z-score above about 6.3;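 further: compound exposure lasted overnight at 37 °C before fixation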
AML12 tox ATP: confirmation of cytotoxicity in AML12 mouse hepatocytes | 530 tested, under 10 active | AML12 mouse hepatocyte viability, ATP luminescence; cells loaded with 100 µM oleic acid | shares compounds with Hep lipid drop | cytotoxicity, % at 50 µM;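 active means cytotoxicity above 50% in each of four replicates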;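 further: compound exposure lasted overnight at 37 °C before the ATP read; 0% = DMSO-treated cells and 100% = wells with no cells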
* = called active by the depositor; · = no result given.

SMILES	PREPL inhibitor	MC4R antag cAMP	m5-HT2A agonist	NTR1 ag	MC4R ag barr	Hep lipid drop	Lipid drop inh	AML12 tox img	AML12 tox ATP
Cc1ccc(Cl)cc1N1C(=O)CC(Sc2ccccc2N)C1=O (configuration not stated)	·	6	7	·	-2	·	·	·	·
CS(=O)(=O)N(CC(=O)Nc1ccc2c(c1)OCO2)Cc1ccccc1	2	4	-2	-1	-1	54*	69	-0.96	7
COc1ccc(/C=N/Nc2nc(-c3cccc(S(=O)(=O)N4CCCC4)c3)cs2)cc1OC	7	8	2	0	1	-20	·	·	·
O=C1N/C(=C/c2cccn2-c2ccc(F)cc2)C(=O)N1Cc1ccccc1F	4	-5	3	5	8	0	·	·	·
CCOc1cc(CNC2CCCC2)cc(Cl)c1OCc1ccc(F)cc1	-30	3	12	7	2	-26	·	·	·
CCc1cc(C(=O)N2CCc3c([nH]c4ccccc34)C2c2ccc(OC)cc2F)no1 (configuration not stated)	5	1	-3	7	-2	69*	81*	0.77	-20
CC(=O)Nc1cc(-c2cccc(F)c2)cn2c(-c3ccc(S(C)(=O)=O)cc3)cnc12	·	15	1	·	2	·	·	·	·
COc1ccc(Cl)cc1NC(=O)CN(C)C(=O)Cc1ccc2c(c1)CCC2	6	4	-6	2	-3	52*	85*	0.13	19
CCOc1ccccc1NC(=O)N1CCCC1C(=O)NCc1cccs1 (configuration not stated)	2	10	3	2	0	74*	94*	0.2	10
Cc1cccc(N2CCN(C(=O)CCNS(=O)(=O)c3ccc4c(c3)oc(=O)n4C)CC2)c1C	-1	-1	-2	1	-2	-11	·	·	·
COc1ccc(S(=O)(=O)NCc2nc3nc(C)cc(C)n3n2)cc1OC	-8	-9	-4	0	-1	-3	·	·	·
CCOc1ccc(CCNC(=O)c2cccs2)cc1OCC	-4	15	1	0	-1	76*	100*	-0.45	8
FC(F)(F)Oc1ccc(NC(=S)Nc2ccccc2N2CCOCC2)cc1	14	5	-6	1	1	0	·	·	·
CCc1cccc(NC(=O)CCCn2nc(CC)n3c(cc4occc43)c2=O)c1	-2	14	7	2	-5	53*	94*	-0.16	3
COc1ccc(CN(C)CCCn2cnc3c(OCc4ccccc4)ncnc32)cc1OC	·	4	3	·	1	·	·	·	·
O=C(CCNC(=O)c1ccc(Cl)cc1)Nc1c(F)c(F)cc(F)c1F	1	5	3	-1	0	0	·	·	·
O=C(NCCc1ccccc1)c1oc2ccccc2c1COc1ccccc1	2	23	-8	·	0	64*	87*	-0.082	-9
CCOc1ccc(CCNC(=O)CN2CCN(Cc3ccc(F)cc3)C2=O)cc1OCC	9	-3	-4	0	0	69*	104*	-0.21	13
CCOc1ncccc1C(=O)OC(C)C(=O)Nc1ccc(CC)cc1 (configuration not stated)	0	10	2	1	-2	53*	97*	-0.59	16
CSc1ccc(NC(=O)N2CCC(C(=O)c3ccc(F)cc3)CC2)cc1	10	6	-15	0	1	71*	96*	0.49	19
COc1cccc(N2CCN(CC(=O)Nc3nnc(-c4ccccc4)s3)CC2)c1	7	0	-8	4	-1	59*	95*	0.5	15
COc1ccc(C(=O)OC(C)C(=O)Nc2cc(C(F)(F)F)ccc2Cl)c(OC)c1OC (configuration not stated)	7	1	0	1	-1	80*	107*	-0.28	0
CC(NC(=O)CCC1COc2ccccc2O1)c1ccccc1 (configuration not stated)	-2	12	2	-1	1	5	·	·	·
CCSC(=O)N(CC)CC(=O)Nc1c(CC)cccc1CC	11	-6	0	-1	-1	56*	87*	-0.63	6
CCOc1ccc(NS(=O)(=O)c2ccc(C(=O)N3CCCCC3)cc2)cc1	0	12	-1	2	-3	57*	87*	0.11	21
SMILES	PREPL inhibitor	MC4R antag cAMP	m5-HT2A agonist	NTR1 ag	MC4R ag barr	Hep lipid drop	Lipid drop inh	AML12 tox img	AML12 tox ATP
CCOc1ccc(CCNC(=O)CN2C(=O)c3cccnc3Oc3ccc(C)cc32)cc1OCC	4	-1	-3	1	1	92*	110*	-0.37	10
O=C(COc1coc(CN2CCCc3ccccc32)cc1=O)Nc1ccc([N+](=O)[O-])cc1	20	-1	0	0	0	·	·	·	·
COCCCNC(=O)c1cn(C)c(=O)c2c1c1ccccc1n2C	1	14	0	1	0	-3	·	·	·
COc1cc(/C=C/c2cc(OC(C)=O)c3ccccc3n2)c(OC(C)=O)c([N+](=O)[O-])c1	0	0	6	2	-3	-1	·	·	·
Cc1c(CCOC(=O)CC23CC4CC(CC(C4)C2)C3)sc[n+]1CC(=O)c1ccc(Br)cc1	37	0	-7	11	0	-4	·	·	·
COc1cccc(NC(=O)CSc2nc3ccccc3nc2N2CCCC2)c1	0	9	4	0	0	58*	99*	-0.71	8
CCOc1cc(/C=C2/C(=N)N3C(=NC2=O)SN=C3S(=O)(=O)C(C)C)ccc1OC(=O)c1ccco1	36	6	4	2	-2	24	·	·	·
COc1cc2c(cc1OC)CN(C(=O)C(CCSC)NS(=O)(=O)c1ccc(C)cc1)CC2 (configuration not stated)	8	4	2	-2	-1	-13	·	·	·
CC(=O)OCCCNc1cc(Sc2nc3ccccc3s2)c2nonc2c1[N+](=O)[O-]	25	-41	1	3	-4	-4	·	·	·
CCC(C)N(C(=O)CSc1nc(C)nc2ccccc12)C1CCS(=O)(=O)C1 (configuration not stated)	14	5	7	2	0	·	·	·	·
